Experimental data: ChEMBL document CHEMBL1121831 (1981)

Experiments:
[1] = tested on: L1210; assay: Compound is evaluated for percent increase in life span against L1210 leukemia in mice, at dose 80 mg/kg; format: functional; details: Mus musculus
Summary of the method: (§1)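 B6D2F1 mice were inoculated ip with 10⁵ L1210 cells on day 0. Drug was given ip on days 1, 4 and 7 (q3d) as a suspension in 10% Tween 80 or 1:1:8 emulphor–ethanol–water, or as the disodium salt in water. The read-out was median survival of treated versus control mice (T/C, days), expressed as % increase in life span.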

[2] = tested on: CCRF-CEM (Homo sapiens); assay: Percent inhibition of human lymphoblastic leukemia cell growth (48h) at 10 uM
[3] = tested on: Mus musculus; assay: Compound is evaluated for activity against L1210 leukemia in mice, at dose 160 mg/kg expressed as T/C=15/9; format: functional
Summary of the method: (§2)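 B6D2F1 mice were inoculated ip with 10^5 L1210 cells on day 0. Test agents were given ip on days 1, 4 and 7 in 10% Tween 80 or a 1:1:8 emulphor-ethanol-water suspension; MTX was given ip as the disodium salt in water. Groups were mostly five mice. Read-out was median survival of treated vs control mice (days) and % increase in life span.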

[4] = biological target: Dihydrofolate reductase (Lactobacillus casei) (UniProt P00381); assay: Compound is evaluated for binding to Lactobacillus casei dihydrofolate reductase using kinetic assay; details: Lacticaseibacillus casei
[5] = tested on: CCRF-CEM; assay: Compound is tested for the inhibition of growth of human lymphoblastic leukemia cells (CEM); format: functional; details: read-out: ID50 (the source's name)
Summary of the method: (§3)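 CEM human lymphoblastic and L1210 murine leukemia cells were grown in culture with drug for 48 h, at concentrations up to 10 μM. The read-out was growth inhibition, given as ID50 or, where ID50 was not reached, as percent inhibition at 10 μM. Values are averages of triplicate experiments.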

[6] = tested on: L1210; assay: Compound is evaluated for activity against L1210 leukemia in mice, at dose 160 mg/kg; format: functional, Mus musculus; summary of the method: as §2
[7] = tested on: L1210; assay: Compound is evaluated for percent increase in life span against L1210 leukemia in mice, at dose 160 mg/kg; format: functional; details: Mus musculus; summary of the method: as §1
[8] = tested on: Mus musculus; assay: Compound is evaluated for activity against L1210 leukemia in mice, at dose 80 mg/kg expressed as T/C=11/9; format: functional; summary of the method: as §2
[9] = biological target: T1, Dihydrofolate reductase (Mus musculus) (UniProt P00375); assay: Compound is evaluated for binding to L1210 mouse leukemia cells dihydrofolate reductase using ligand-binding assay
T1 sequence (whole entry): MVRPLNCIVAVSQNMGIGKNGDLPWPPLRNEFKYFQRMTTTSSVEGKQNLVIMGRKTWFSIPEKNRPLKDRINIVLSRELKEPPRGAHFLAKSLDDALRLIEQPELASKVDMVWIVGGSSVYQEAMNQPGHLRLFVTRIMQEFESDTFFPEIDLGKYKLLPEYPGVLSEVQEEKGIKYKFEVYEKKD

[10] = tested on: L1210; assay: Compound is evaluated for activity against L1210 leukemia in mice, at dose 80 mg/kg; format: functional, Mus musculus; summary of the method: as §2
[11] = tested on: L1210; assay: Compound is tested for the inhibition of growth of murine leukemia cells (L1210); format: functional; details: Mus musculus, read-out: ID50 (the source's name); summary of the method: as §3
[12] = tested on: Mus musculus; assay: Compound is evaluated for activity against L1210 leukemia in mice, at dose 20 mg/kg expressed as T/C in experiment 2; format: functional; summary of the method: as §2
[13] = tested on: L1210; assay: Compound is evaluated for percent increase in life span against L1210 leukemia in mice, at dose 15 mg/kg in experiment 1; format: functional; details: Mus musculus; summary of the method: as §1
[14] = tested on: L1210; assay: Compound is evaluated for percent increase in life span against L1210 leukemia in mice, at dose 20 mg/kg in experiment 2; format: functional; details: Mus musculus; summary of the method: as §1
[15] = tested on: Mus musculus; assay: Compound is evaluated for activity against L1210 leukemia in mice, at dose 15 mg/kg expressed as T/C in experiment 1; format: functional; summary of the method: as §2
[16] = tested on: L1210; assay: Compound is evaluated for activity against L1210 leukemia in mice, at dose 15 mg/kg in experiment 1; format: functional, Mus musculus; summary of the method: as §2
[17] = tested on: Mus musculus; assay: Compound is evaluated for activity against L1210 leukemia in mice, at dose 7.5 mg/kg expressed as T/C in experiment 1; format: functional; summary of the method: as §2
[18] = tested on: L1210; assay: Compound is evaluated for activity against L1210 leukemia in mice, at dose 7.5 mg/kg in experiment 1; format: functional, Mus musculus; summary of the method: as §2
[19] = tested on: L1210; assay: Compound is evaluated for activity against L1210 leukemia in mice, at dose 20 mg/kg in experiment 2; format: functional, Mus musculus; summary of the method: as §2
[20] = tested on: L1210; assay: Compound is evaluated for activity against L1210 leukemia in mice, at dose 40 mg/kg in experiment 2; format: functional, Mus musculus; summary of the method: as §2
[21] = tested on: L1210; assay: Compound is evaluated for percent increase in life span against L1210 leukemia in mice, at dose 7.5 mg/kg in experiment 1; format: functional; details: Mus musculus; summary of the method: as §1
[22] = tested on: Mus musculus; assay: Compound is evaluated for activity against L1210 leukemia in mice, at dose 40 mg/kg expressed as T/C in experiment 2; format: functional; summary of the method: as §2
[23] = tested on: L1210; assay: Compound is evaluated for percent increase in life span against L1210 leukemia in mice, at dose 40 mg/kg in experiment 2; format: functional; details: Mus musculus; summary of the method: as §1
[24] = biological target: T1, Dihydrofolate reductase (Mus musculus); assay: Affinity for mammalian (L1210 mouse leukemia) dihydrofolate reductase
Summary of the method: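 Partially purified DHFR from L1210 cells, diluted 8-fold in 0.1 M KH2PO4 (pH 6.2) with 0.1% BSA and 1 mM NADPH, then held on ice 5 min. Competition with [3H]MTX over serial 5-fold dilutions starting from a 6 μM solution, 5 min at 0 °C. Unbound ligand removed with Norite charcoal and the supernatant counted; ID50 (50% drop in bound label) read from a logit-log plot.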

[25] = biological target: Dihydrofolate reductase (Lactobacillus casei) (UniProt P00381); assay: Affinity for partially purified bacterial (Lactobacillus casei) dihydrofolate reductase; details: Lacticaseibacillus casei
[26] = tested on: CCRF-CEM; assay: Compound was tested for the inhibition of growth of human lymphoblastic leukemia cells (CEM); format: functional; details: read-out: ID50 (the source's name); summary of the method: as §3
[27] = tested on: L1210; assay: Compound was tested for the inhibition of growth of murine leukemia cells (L1210); format: functional; details: Mus musculus, read-out: ID50 (the source's name); summary of the method: as §3
[28] = tested on: RBL-1; assay: Compound was tested for the inhibition of growth of rat basophilic leukemia (RBL) cells; format: functional; details: read-out: ID50 (the source's name)
[29] = tested on: L1210; assay: Compound was evaluated for activity against L1210 leukemia in mice, at dose 7.5 mg/kg in experiment 1; format: functional, Mus musculus; summary of the method: as §2
[30] = tested on: Mus musculus; assay: Compound is evaluated for activity against L1210 leukemia in mice, at dose 20 mg/kg expressed as T/C in experiment 2=16/9; format: functional; summary of the method: as §2
[31] = tested on: Mus musculus; assay: Compound is evaluated for activity against L1210 leukemia in mice, at dose 15 mg/kg expressed as T/C in experiment 1=14/10; format: functional; summary of the method: as §2
[32] = tested on: Mus musculus; assay: Compound was evaluated for activity against L1210 leukemia in mice, at dose 7.5 mg/kg expressed as T/C in experiment 1=14/10; format: functional; summary of the method: as §2
[33] = tested on: Mus musculus; assay: Compound is evaluated for activity against L1210 leukemia in mice, at dose 40 mg/kg expressed as T/C in experiment 2=12/9; format: functional; summary of the method: as §2
[34] = tested on: L1210; assay: Compound is evaluated for percent increase in life span against L1210 leukemia in mice, at dose 40 mg/kg; format: functional; details: Mus musculus; summary of the method: as §1
[35] = tested on: Mus musculus; assay: Compound is evaluated for activity against L1210 leukemia in mice, at dose 80 mg/kg expressed as T/C=19/9; format: functional; summary of the method: as §2
[36] = tested on: Mus musculus; assay: Compound is evaluated for activity against L1210 leukemia in mice, at dose 40 mg/kg expressed as T/C= 13/9; format: functional; summary of the method: as §2
[37] = tested on: L1210; assay: Compound is evaluated for activity against L1210 leukemia in mice, at dose 120 mg/kg; format: functional, Mus musculus; summary of the method: as §2
[38] = tested on: Mus musculus; assay: Compound is evaluated for activity against L1210 leukemia in mice, at dose 120 mg/kg expressed as T/C=23/9; format: functional; summary of the method: as §2
[39] = tested on: L1210; assay: Compound is evaluated for activity against L1210 leukemia in mice, at dose 40 mg/kg; format: functional, Mus musculus; summary of the method: as §2
[40] = tested on: L1210; assay: Compound is evaluated for percent increase in life span against L1210 leukemia in mice, at dose 120 mg/kg; format: functional; details: Mus musculus; summary of the method: as §1
[41] = biological target: Dihydrofolate reductase (Lactobacillus casei) (UniProt P00381); assay: Compound is evaluated for binding to dihydrofolate reductase of Lactobacillus casei using kinetic assay; details: Lacticaseibacillus casei

Sequence of Dihydrofolate reductase (Lactobacillus casei) (P00381 whole entry): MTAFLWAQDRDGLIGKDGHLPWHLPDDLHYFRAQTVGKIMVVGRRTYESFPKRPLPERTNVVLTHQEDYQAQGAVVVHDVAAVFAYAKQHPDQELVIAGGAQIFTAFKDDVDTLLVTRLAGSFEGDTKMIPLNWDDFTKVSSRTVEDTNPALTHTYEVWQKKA

SMILES | ILS at 80 mg/kg [1] [%] | ID50 [4] [µM] | IC50 [5] [µM] | ID50 [9] [µM] | MTX equivalent [10] [mg/kg] | IC50 [11] [nM] | ILS at 15 mg/kg [13] [%] | ILS at 20 mg/kg [14] [%] | MTX equivalent [16] [mg/kg] | MTX equivalent [19] [mg/kg] | MTX equivalent [20] [mg/kg] | ILS at 7.5 mg/kg [21] [%] | ILS at 40 mg/kg [23] [%] | IC50 [26] [µM] | IC50 [27] [µM] | further results
COc1ccc(CNC(=O)CCC(NC(=O)c2ccc(N(C)Cc3cnc4nc(N)nc(N)c4n3)cc2)C(=O)NCc2ccc(OC)cc2)cc1 (stereo not given) | 22 | 0.4 | > 10 | 0.13 | 64 | 8200 |  |  |  |  |  |  |  |  |  | inhibition at 10 µM [2]: 44%; Median T/C [3]: 15 days; MTX equivalent [6]: 128 mg/kg; ILS at 160 mg/kg [7]: 66%; Median T/C [8]: 11 days
CN(Cc1cnc2nc(N)nc(N)c2n1)c1ccc(C(=O)NC(CCC(=O)NO)C(=O)O)cc1 (stereo not given) |  | 0.03 | 0.25 | 0.0048 |  | 62 | 60 | 89 | 14.6 | 19.4 | 38.8 | 50 | 111 |  |  | Median T/C [12]: 17 days; Median T/C [15]: 16 days; Median T/C [17]: 15 days; MTX equivalent [18]: 7.3 mg/kg; Median T/C [22]: 19 days
CN(Cc1ccccc1)C(=O)CCC(NC(=O)c1ccc(N(C)Cc2cnc3nc(N)nc(N)c3n2)cc1)C(=O)N(C)Cc1ccccc1 (stereo not given) |  |  |  |  |  |  |  |  |  |  |  |  |  | 6.4 | 9.4 | ID50 [24]: 0.026 µM; ID50 [25]: 0.44 µM
CN(Cc1cnc2nc(N)nc(N)c2n1)c1ccc(C(=O)NC(CCC(=O)NN)C(=O)NN)cc1 (stereo not given) |  | 0.36 | 7.5 | 0.02 |  | 950 | 40 | 77 | 14.2 | 18.8 | 37.6 | 40 | 33 |  |  | IC50 [28]: 960 nM; MTX equivalent [29]: 7.1 mg/kg; Median T/C [30]: 16 days; Median T/C [31]: 14 days; Median T/C [32]: 14 days; Median T/C [33]: 12 days
CN(Cc1cnc2nc(N)nc(N)c2n1)c1ccc(C(=O)NC(CCC(=O)N(Cc2ccccc2)Cc2ccccc2)C(=O)N(Cc2ccccc2)Cc2ccccc2)cc1 (stereo not given) |  | 0.86 |  | 0.53 |  |  |  |  |  |  |  |  |  | 7.6 | 0.69 | 
CN(Cc1cnc2nc(N)nc(N)c2n1)c1ccc(C(=O)NC(CCC(=O)Nc2ccccc2)C(=O)Nc2ccccc2)cc1 (stereo not given) | 111 |  | 3.3 | 0.074 | 60 | 410 |  |  |  |  |  |  |  |  |  | ILS at 40 mg/kg [34]: 44%; Median T/C [35]: 19 days; Median T/C [36]: 13 days; MTX equivalent [37]: 90 mg/kg; Median T/C [38]: 23 days; MTX equivalent [39]: 30 mg/kg; ILS at 120 mg/kg [40]: 155%; ID50 [41]: 1.1 µM
